In general, Km refers to the substrate concentration at which the rate is half of its maximum.

Compound in series [1]: N#Cc1ccccc1CN1CC(C(N)=O)Oc2ccccc21
Kind of series: Uncompetitive inhibition of His6-tagged SIRT1 (unknown origin) expressed in Escherichia coli BL21 (DE3) assessed as change in Vmax at 800 nM measured every 2 mins for 30 mins in presence of NAD+ and ATP by […] based Michaelis-Menten analysis (reference value: 860 to 1326 AU/min). As to conditions: Homo sapiens. The procedure, abridged: (§1)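 Continuous assay, triplicates: 100 nM His6-SirT1 catalytic domain, ~270 nM FLucK529ac, inhibitor 100–1600 nM in sirtuin buffer 2 plus luciferase buffer (0.5 mM ATP, 0.5 mM luciferin, pH 7.8).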

Compound in series [2]: N#Cc1ccccc1CN1CC(C(N)=O)Oc2ccccc21
Kind of series: Uncompetitive inhibition of His6-tagged SIRT1 (unknown origin) expressed in Escherichia coli BL21 (DE3) assessed as change in Vmax at 1600 nM measured every 2 mins for 30 mins in presence of NAD+ and ATP by […] based Michaelis-Menten analysis (reference value: 860 to 1326 AU/min). As to conditions: Homo sapiens. In a few lines: as §1

Compound in series [3]: N#Cc1ccccc1CN1CC(C(N)=O)Oc2ccccc21
Kind of series: Uncompetitive inhibition of His6-tagged SIRT1 (unknown origin) expressed in Escherichia coli BL21 (DE3) assessed as change in Km at 800 nM measured every 2 mins for 30 mins in presence of NAD+ and ATP by […] based Michaelis-Menten analysis (reference value: 54.3 to 57.6 uM). As to conditions: Homo sapiens. The procedure, abridged: as §1

Compound in series [4]: N#Cc1ccccc1CN1CC(C(N)=O)Oc2ccccc21
Kind of series: Uncompetitive inhibition of His6-tagged SIRT1 (unknown origin) expressed in Escherichia coli BL21 (DE3) assessed as change in Km at 1600 nM measured every 2 mins for 30 mins in presence of NAD+ and ATP by […] based Michaelis-Menten analysis (reference value: 54.3 to 57.6 uM). The settings on record: Homo sapiens. The procedure, abridged:
as §1

Substrate in series [5]: N#Cc1ccccc1CN1CC(C(N)=O)Oc2ccccc21
The settings on record: Homo sapiens; dose 100.0 nM, time 30.0 min.

Substrate in series [6]: N#Cc1ccccc1CN1CC(C(N)=O)Oc2ccccc21
As to conditions: Homo sapiens; dose 200.0 nM, time 30.0 min.

Substrate in series [7]: N#Cc1ccccc1CN1CC(C(N)=O)Oc2ccccc21
As to conditions: Homo sapiens; dose 400.0 nM, time 30.0 min.

Substrate in series [8]: N#Cc1ccccc1CN1CC(C(N)=O)Oc2ccccc21
The settings on record: Homo sapiens; dose 100.0 nM, time 30.0 min. This is another data set of the same source.

Substrate in series [9]: N#Cc1ccccc1CN1CC(C(N)=O)Oc2ccccc21
The settings on record: Homo sapiens; dose 200.0 nM, time 30.0 min. The source holds these as a separate data set.

Substrate in series [10]: N#Cc1ccccc1CN1CC(C(N)=O)Oc2ccccc21
As to conditions: Homo sapiens; dose 400.0 nM, time 30.0 min. The source holds these as a separate data set.

B1: NAD-dependent protein deacetylase sirtuin-1 (Homo sapiens), Q96EB6 (protein)
chain: MADEAALALQPGGSPSAAGADREAASSPAGEPLRKRPRRDGPGLERSPGEPGGAAPEREVPAAARGCPGAAAAALWREAEAEAAAAGGEQEAQATAAAGEGDNGPGLQGPSREPPLADNLYDEDDDDEGEEEEEAAAAAIGYRDNLLFGDEIITNGFHSCESDEEDRASHASSSDWTPRPRIGPYTFVQQHLMIGTDPRTILKDLLPETIPPPELDDMTLWQIVINILSEPPKRKKRKDINTIEDAVKLLQECKKIIVLTGAGVSVSCGIPDFRSRDGIYARLAVDFPDLPDPQAMFDIEYFRKDPRPFFKFAKEIYPGQFQPSLCHKFIALSDKEGKLLRNYTQNIDTLEQVAGIQRIIQCHGSFATASCLICKYKVDCEAVRGDIFNQVVPRCPRCPADEPLAIMKPEIVFFGENLPEQFHRAMKYDKDEVDLLIVIGSSLKVRPVALIPSSIPHEVPQILINREPLPHLHFDVELLGDCDVIINELCHRLGGEYAKLCCNPVKLSEITEKPPRTQKELAYLSELPPTPLHVSEDSSSPERTSPPDSSVIVTLLDQAAKSNDDLDVSESKGCMEEKPQEVQTSRNVESIAEQMENPDLKNVGSSTGEKNERTSVAGTVRKCWPNRVAKEQISRRLDGNQYLFLPPNRYIFHGAEVYSDSEDDVLSSSSCGSNSDSGTCQSPSLEEPMEDESEIEEFYNGLEDEPDVPERAGGAGFGTDGDDQEAINEAISVKQEVTDMNYPSNKS
Turning to B1, the Vmax in series [1] worked out at 304 AU/min; in series [2] it was 208 AU/min; in series [5] it was 864 AU/min; in series [6], 673 AU/min; in series [7] it was 522 AU/min. In addition, the Km in series [3] turned out to be 10 µM; in [4] it was 4.9 µM; in series [8] it was 47.7 µM; in series [9], 34.6 µM; in series [10], 23.8 µM.

Values taken from ChEMBL document CHEMBL4834428.
